Measured values published in ChEMBL document CHEMBL1153833, “Effect of dosing and dosing frequency on the efficacy of ceftizoxime and the emergence of ceftizoxime resistance during the early development of murine abscesses caused by Bacteroides fragilis and Enterobacter cloacae mixed infection” (Antimicrob Agents Chemother, 2007).
≈ marks a conversion by molar mass, not a printed value. Calls of active or inactive are those of the source.

Legend:
Enterobacter cloacae [1] = experiment: Antimicrobial activity against Enterobacter cloacae isolate 22491 infected BALB/c mouse mixed infection abscesses model co-infected with Bacteroides fragilis ATCC 23745 assessed as increase in resistant bacterial count per abscess at 6 mg/kg/day administered every 2 hrs; assay type: functional
Summary of the method: (§1)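 Mixed subcutaneous flank abscesses in female SPF BALB/c mice (10^7 CFU of each strain plus 4 mg autoclaved cecal contents). Drug given subcutaneously, starting 30 min before inoculation, for 24 h. Abscesses homogenized in PBS. Resistant E. cloacae counted on WC agar with 16x MIC (48 h aerobic, 37°C) and total counts on drug-free EM agar. Groups of two mice.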

Bacteroides fragilis [2] = experiment: Antimicrobial activity against Bacteroides fragilis ATCC 23745 infected BALB/c mouse mixed infection abscesses model co-infected with Enterobacter cloacae isolate 22491 assessed as inhibition of emergence of resistance mutation; assay type: functional, organism-based
Summary of the method: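 Female SPF BALB/c mice (12–18 weeks, 20–25 g) injected subcutaneously on both flanks with 10^7 CFU B. fragilis, 10^7 CFU E. cloacae and 4 mg ACC. Drug given subcutaneously at 6–1,536 mg/kg/day, q2h–q8h, beginning 30 min before inoculation, for 24 h. B. fragilis mutants counted on WC agar with 16x MIC plus 100 mg/liter gentamicin, 72 h anaerobic, 37°C.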

Enterobacter cloacae [3] = experiment: Antimicrobial activity against Enterobacter cloacae isolate 22491 infected BALB/c mouse mixed infection abscesses model co-infected with Bacteroides fragilis ATCC 23745 assessed as bacterial killing at 96 mg/kg/day administered every 4 hrs; assay type: functional, organism-based
Summary of the method: (§2)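 Female BALB/c mice (12-18 wk) injected s.c. on both flanks with 10^7 CFU each of B. fragilis and E. cloacae plus 4 mg autoclaved cecal contents. CZX was given s.c. from 30 min before inoculation for 24 h, two mice per group. Abscesses were homogenized in PBS and plated in duplicate: E. cloacae on EM agar (aerobic, 24 h), B. fragilis on WC agar with gentamicin (anaerobic, 48 h). Result is mean log10 CFU/abscess of four abscesses ± SEM versus untreated; threshold 1.7 log10.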

Bacteroides fragilis [4] = experiment: Antimicrobial activity against Bacteroides fragilis ATCC 23745 infected BALB/c mouse mixed infection abscesses model co-infected with Enterobacter cloacae isolate 22491 assessed as reduction in bacterial load per abscess at 1536 mg/kg/day administered every 8 hrs; assay type: functional; summary of the method: as §2
Enterobacter cloacae [5] = experiment: Antimicrobial activity against Enterobacter cloacae isolate 22491 infected BALB/c mouse mixed infection abscesses model co-infected with Bacteroides fragilis ATCC 23745 assessed as bacterial killing at 24 mg/kg/day administered every 4 hrs; assay type: functional, organism-based; summary of the method: as §2
Enterobacter cloacae [6] = experiment: Antimicrobial activity against Enterobacter cloacae isolate 22491 assessed as mutation prevention concentration; assay type: functional
Summary of the method: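 Overnight culture concentrated to 10^10 CFU/ml by centrifugation. 1 ml spread over five agar plates containing drug, first at twofold dilutions, then at linear increments. Plates read after 18 h at 37°C. MPC taken as the lowest concentration giving no colonies from 10^10 bacteria. Colonies from the highest concentration were subcultured drug-free to check mutant stability.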

Bacteroides fragilis [7] = experiment: Antimicrobial activity against Bacteroides fragilis ATCC 23745 infected BALB/c mouse mixed infection abscesses model co-infected with Enterobacter cloacae isolate 22491 assessed as reduction in bacterial load per abscess at 384 mg/kg/day administered every 8 hrs; assay type: functional; summary of the method: as §2
[8] = Ratio of fAUC to MIC in Enterobacter cloacae isolate 22491 infected BALB/c mouse mixed infection abscesses model co-infected with Bacteroides fragilis ATCC 23745; assay type: functional
Enterobacter cloacae [9] = experiment: Antimicrobial activity against Enterobacter cloacae isolate 22491; assay type: functional
Enterobacter cloacae [10] = experiment: Antimicrobial activity against Enterobacter cloacae isolate 22491 infected BALB/c mouse mixed infection abscesses model co-infected with Bacteroides fragilis ATCC 23745 assessed as reduction in bacterial load per abscess at 384 mg/kg/day administered every 8 hrs; assay type: functional; summary of the method: as §2
Enterobacter cloacae [11] = experiment: Antimicrobial activity against Enterobacter cloacae isolate 22491 infected BALB/c mouse mixed infection abscesses model co-infected with Bacteroides fragilis ATCC 23745 assessed as increase in resistant bacterial count per abscess at 24 mg/kg/day administered every 2 hrs; assay type: functional; summary of the method: as §1
Mus musculus [12] = experiment: Unbound Cmax (fCmax) in Bacteroides fragilis ATCC 23745 and Enterobacter cloacae isolate 22491-infected BALB/c mouse mixed infection abscesses model at 100 mg/kg administered as single dose; assay type: ADME, organism-based; design: dose 100 mg/kg; conditions: in vivo
Summary of the method: (§3)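 Single s.c. dose of 100 mg/kg CZX in groups of three infected mice, 4 days after inoculation. Orbital blood taken at 10-360 min. Serum CZX measured in duplicate by agar diffusion bioassay against E. coli strain 62. One-compartment open model; unbound values assume 13% serum protein binding.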

Mus musculus [13] = experiment: Unbound Cmax (fCmax) in Bacteroides fragilis ATCC 23745 and Enterobacter cloacae isolate 22491-infected BALB/c mouse mixed infection abscesses model at 100 mg/kg administered as 36 doses every 2 hrs; assay type: ADME, organism-based; design: dose 100 mg/kg; conditions: in vivo
Summary of the method: (§4)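 Infected mice received 36 doses of 100 mg/kg CZX q2h. Serum CZX measured in duplicate by agar diffusion bioassay against E. coli strain 62. One-compartment open model; unbound values assume 13% protein binding in mouse serum.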

Bacteroides fragilis [14] = experiment: Antimicrobial activity against Bacteroides fragilis ATCC 23745 infected BALB/c mouse mixed infection abscesses model co-infected with Enterobacter cloacae isolate 22491 assessed as bacterial killing at 96 mg/kg/day administered every 4 hrs; assay type: functional, organism-based; summary of the method: as §2
Bacteroides fragilis [15] = experiment: Antimicrobial activity against Bacteroides fragilis ATCC 23745 infected BALB/c mouse mixed infection abscesses model co-infected with Enterobacter cloacae isolate 22491 assessed as bacterial killing at 6 mg/kg/day administered every 2 hrs; assay type: functional, organism-based; summary of the method: as §2
Enterobacter cloacae [16] = experiment: Antimicrobial activity against Enterobacter cloacae isolate 22491 infected BALB/c mouse mixed infection abscesses model co-infected with Bacteroides fragilis ATCC 23745 assessed as increase in resistant bacterial count per abscess at 96 mg/kg/day administered every 2 hrs; assay type: functional; summary of the method: as §1
Bacteroides fragilis [17] = experiment: Antimicrobial activity against Bacteroides fragilis ATCC 23745; assay type: functional
Enterobacter cloacae [18] = experiment: Antimicrobial activity against Enterobacter cloacae isolate 22491 infected BALB/c mouse mixed infection abscesses model co-infected with Bacteroides fragilis ATCC 23745 assessed as bacterial killing at 6 mg/kg/day administered every 2 hrs; assay type: functional, organism-based; summary of the method: as §2
[19] = Half life in Bacteroides fragilis ATCC 23745 and Enterobacter cloacae isolate 22491-infected BALB/c mouse mixed infection abscesses model at 100 mg/kg administered as 36 doses every 2 hrs; assay type: ADME, organism-based; design: dose 100 mg/kg; conditions: in vivo; summary of the method: as §4
Enterobacter cloacae [20] = experiment: Antimicrobial activity against Enterobacter cloacae isolate 22491 infected BALB/c mouse mixed infection abscesses model co-infected with Bacteroides fragilis ATCC 23745 assessed as reduction in bacterial load per abscess at 1536 mg/kg/day administered every 8 hrs; assay type: functional; summary of the method: as §2
[21] = Half life in Bacteroides fragilis ATCC 23745 and Enterobacter cloacae isolate 22491-infected BALB/c mouse mixed infection abscesses model at 100 mg/kg administered as single dose; assay type: ADME, organism-based; design: dose 100 mg/kg; conditions: in vivo; summary of the method: as §3
[22] = fT>MIC in Enterobacter cloacae isolate 22491-infected BALB/c mouse at 100 mg/kg; assay type: functional
Enterobacter cloacae [23] = experiment: Antimicrobial activity against Enterobacter cloacae isolate 22491 infected BALB/c mouse mixed infection abscesses model co-infected with Bacteroides fragilis ATCC 23745 assessed as increase in resistant bacterial count per abscess at 96 mg/kg/day administered every 4 hrs; assay type: functional; summary of the method: as §1
Enterobacter cloacae [24] = experiment: Antimicrobial activity against Enterobacter cloacae isolate 22491 infected BALB/c mouse mixed infection abscesses model co-infected with Bacteroides fragilis ATCC 23745 assessed as increase in resistant bacterial count per abscess at 6 mg/kg/day administered every 4 hrs; assay type: functional; summary of the method: as §1
Bacteroides fragilis [25] = experiment: Antimicrobial activity against Bacteroides fragilis ATCC 23745 infected BALB/c mouse mixed infection abscesses model co-infected with Enterobacter cloacae isolate 22491 assessed as bacterial killing at 24 mg/kg/day administered every 4 hrs; assay type: functional, organism-based; summary of the method: as §2
Enterobacter cloacae [26] = experiment: Antimicrobial activity against Enterobacter cloacae isolate 22491 infected BALB/c mouse mixed infection abscesses model co-infected with Bacteroides fragilis ATCC 23745 assessed as increase in resistant bacterial count per abscess at 24 mg/kg/day administered every 4 hrs; assay type: functional; summary of the method: as §1

In the case of CO/N=C(\C(=O)N[C@@H]1C(=O)N2C(C(=O)O)=CCS[C@H]12)c1csc(N)n1 [CEFTIZOXIME], the log10cfu (Enterobacter cloacae [1]) was 3.8, the Activity (Bacteroides fragilis [2]) was “Active” and the Activity (Enterobacter cloacae [3]) was “inactive”. For the same molecule, the log10cfu (Bacteroides fragilis [4]) was “>=5”, the Activity (Enterobacter cloacae [5]) was “inactive” and the MPC (Enterobacter cloacae [6]) was 384 µg/mL. The log10cfu (Bacteroides fragilis [7]) was “>=5”, the Ratio [8] was 1000 and the MIC (Enterobacter cloacae [9]) was 0.25 µg/mL (≈ 0.652 µM). The MIC99 (Enterobacter cloacae [9]) was 0.125 µg/mL (≈ 0.326 µM), the log10cfu (Enterobacter cloacae [10]) was “>=5” and the log10cfu (Enterobacter cloacae [11]) was 3.8. The Cmax_unbound (Mus musculus [12]) was 600 ng/mL, the Cmax_unbound (Mus musculus [13]) was 600 ng/mL and the Activity (Bacteroides fragilis [14]) was “inactive”. For the same molecule, the Activity (Bacteroides fragilis [15]) was “inactive”, the log10cfu (Enterobacter cloacae [16]) was 3.8 and the MIC (Bacteroides fragilis [17]) was 1 µg/mL (≈ 2.61 µM). For the same molecule, the Activity (Enterobacter cloacae [18]) was “inactive”, the half-life [19] was 13.2 min and the log10cfu (Enterobacter cloacae [20]) was “>=5”. For the same molecule, the half-life [21] was 13.8 min, the “T>MIC” value [22] was 9% and the log10cfu (Enterobacter cloacae [23]) was 2. For the same molecule, the log10cfu (Enterobacter cloacae [24]) was 2, the Activity (Bacteroides fragilis [25]) was “inactive” and the log10cfu (Enterobacter cloacae [26]) was 2.
